The values that follow come from ChEMBL document CHEMBL4152346, “Sulfonamido-2-arylbenzoxazole GroEL/ES Inhibitors as Potent Antibacterials against Methicillin-Resistant Staphylococcus aureus (MRSA)” (J Med Chem, 2018).

Series [1] in a line: Inhibition of refolded MDH (unknown origin) preincubated with Escherichia coli GroEL/GroES for 45 mins using sodium mesoxalate as substrate by spectrometric analysis. More on the design: species or system Homo sapiens. In a few lines:
(§1)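 Chaperonin-mediated refolding of denatured MDH, coupled to MDH enzymatic activity as the reporter. Human HSP60/10 (HSP60 without its 26-residue mitochondrial signal peptide) or E. coli GroEL/ES was used, with GroEL tetradecamer at 50 nM (700 nM subunits) during the refolding cycle. IC50s from replicate dose-response curves were averaged as logs after ROUT outlier removal.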

The test system of the next series is Klebsiella pneumoniae. Nature of the series: Antibacterial activity against Klebsiella pneumoniae ATCC 13883 after 6 to 8 hrs. It counts as functional, organism-based. In outline: (§2)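 Stagnant liquid-culture proliferation assay at 37°C in broth cation-adjusted with 25 mg/L Ca²⁺ and 12.5 mg/L Mg²⁺, with compounds stamped into the wells. […] OD600 turbidity was read at 6–8 h (K. pneumoniae, E. cloacae, P. aeruginosa) or 24 h (A. baumannii). EC50 came from non-linear regression, averaged in log form over replicates.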

For another series, the system named is Pseudomonas aeruginosa. Nature of the series: Antibacterial activity against Pseudomonas aeruginosa ATCC 10145 after 6 to 8 hrs. It counts as functional, organism-based. In a few lines: as §2
A further series deals with Staphylococcus aureus. Nature of the series: Antibacterial activity against multidrug resistant Staphylococcus aureus ATCC BAA-44 after 6 to 8 hrs. It counts as functional, organism-based.
The subject of another series is Enterobacter cloacae. Nature of the series: Antibacterial activity against Enterobacter cloacae subsp. cloacae ATCC 13047 after 6 to 8 hrs. It counts as functional, organism-based. In a few lines: as §2
A short description of series [2]: Cytotoxicity against human THLE3 cells after 48 hrs by Alamar blue assay. It counts as cell-based. In a few lines: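 THLE-3 cells, grown in BEBM with the BEGM kit and 10% FBS, were seeded at 1,500 cells/well and allowed 24 h at 37°C, 5% CO2. Compounds were then added at 100 µM to 46 nM final (3-fold steps, 0.1% DMSO) for 48 h. […] CC50 is the log-average of at least triplicate runs.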

For series [3], the target named is T1, Thiosulfate sulfurtransferase (Homo sapiens, UniProt Q16762).
T1 sequence (Q16762 whole entry): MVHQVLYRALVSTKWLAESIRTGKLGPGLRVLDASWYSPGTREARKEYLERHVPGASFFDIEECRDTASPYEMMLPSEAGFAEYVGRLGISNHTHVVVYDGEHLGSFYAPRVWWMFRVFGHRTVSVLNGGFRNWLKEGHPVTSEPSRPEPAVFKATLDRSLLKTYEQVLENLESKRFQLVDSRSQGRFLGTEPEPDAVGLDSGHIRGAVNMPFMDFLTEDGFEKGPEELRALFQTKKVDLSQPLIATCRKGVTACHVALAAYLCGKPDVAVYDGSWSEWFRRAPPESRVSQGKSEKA
Nature of the series: Inhibition of refolded rhodanese (unknown origin) preincubated with Escherichia coli GroEL/GroES for 60 mins by measuring […] after 20 to 40 mins by spectrometric analysis.

Another series concerns Acinetobacter baumannii. Nature of the series: Antibacterial activity against Acinetobacter baumannii ATCC 19606 after 24 hrs. Format: functional, organism-based. The note with it: ATCC 19606 = CIP 70.34 = JCM 6841. In a few lines: as §2
Another series addresses HSP60/HSP10 (Homo sapiens, UniProt P10809). Nature of the series: Inhibition of human N-terminal octa-His-tagged HSP60 expressed in Escherichia coli Rosetta(DE3) pLysS/human HSP10 expressed in Escherichia coli Rosetta(DE3) assessed as reduction in HSP60/HSP10-mediated denatured MDH refolding by measuring MDH enzyme activity using sodium mesoxalate as substrate after 40 to 60 mins by spectrometric analysis. In a few lines: as §1

The structures appear in SMILES notation. Activity calls are given as the source filed them. The rule behind the calls is not given here.

HSP60/HSP10, sequence (P10809 whole entry): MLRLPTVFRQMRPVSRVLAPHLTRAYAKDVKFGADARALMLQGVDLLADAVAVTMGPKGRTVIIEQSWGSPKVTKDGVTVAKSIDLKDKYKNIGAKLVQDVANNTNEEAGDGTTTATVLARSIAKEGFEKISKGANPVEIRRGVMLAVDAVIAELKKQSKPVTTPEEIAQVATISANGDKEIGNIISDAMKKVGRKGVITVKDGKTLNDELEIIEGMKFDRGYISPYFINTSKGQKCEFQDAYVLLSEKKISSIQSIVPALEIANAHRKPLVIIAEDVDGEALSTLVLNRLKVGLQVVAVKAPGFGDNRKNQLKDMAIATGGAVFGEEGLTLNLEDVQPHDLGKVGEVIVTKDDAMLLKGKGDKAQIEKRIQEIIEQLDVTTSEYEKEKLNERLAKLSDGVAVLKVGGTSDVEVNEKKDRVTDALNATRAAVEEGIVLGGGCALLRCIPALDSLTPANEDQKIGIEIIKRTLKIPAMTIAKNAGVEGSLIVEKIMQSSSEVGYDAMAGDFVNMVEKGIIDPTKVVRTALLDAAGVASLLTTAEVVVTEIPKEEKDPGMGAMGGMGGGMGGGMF
HSP60/HSP10, sequence (P61604 whole entry, further chain): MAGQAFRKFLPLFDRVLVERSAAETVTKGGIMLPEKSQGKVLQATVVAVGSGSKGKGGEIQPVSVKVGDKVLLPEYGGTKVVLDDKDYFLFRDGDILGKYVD

In general, IC50 refers to the point on the concentration scale where inhibition reaches its midpoint. As usually defined, the EC50 is the concentration giving half of the maximal effect. The CC50 is the concentration at which the toxic effect on the cells reaches its halfway point. High values mean better tolerance by the cells, low ones harm at low concentration. As to `O=S(=O)(Nc1ccc(-c2nc3cc(NS(=O)(=O)c4ccc(Cl)cc4)ccc3o2)cc1)c1ccc(Cl)cc1`, the IC50 was more than 63 µM in series [1] and more than 100 µM in series [3]. Besides, the result in the series on Klebsiella pneumoniae, with Pseudomonas aeruginosa, in the series on Enterobacter cloacae and in the series with Acinetobacter baumannii was inactive. The same compound came in with an EC50 in the series on Staphylococcus aureus of 3.5 µM. The compound also showed a CC50 at 48 h in series [2] of 18 µM.
Consider `O=S(=O)(Nc1ccc2oc(-c3ccc(NS(=O)(=O)c4cccc5nonc45)cc3)nc2c1)c1ccc(Cl)s1`, for which the results for the IC50 (in series [1]; at HSP60/HSP10; in series [3]) were more than 63 µM, 11 µM and 72 µM, respectively. The EC50 in the series with Staphylococcus aureus was found to be 4.5 µM. The compound also displayed a CC50 at 48 h in [2] of 69 µM.
`O=S(=O)(Nc1ccc(-c2nc3cc(NS(=O)(=O)c4ccc(Cl)s4)ccc3o2)cc1)c1cccc(C(F)(F)F)c1`: the IC50 in [1] was more than 63 µM; in [3], more than 100 µM. A half-maximal response in the series on Staphylococcus aureus (EC50) required 2.3 µM. The compound also showed a CC50 at 48 h in series [2] of 27 µM.
With `N#Cc1cccc(S(=O)(=O)Nc2ccc(-c3nc4cc(NS(=O)(=O)c5cccc(C#N)c5)ccc4o3)cc2)c1`, the result in the series on Klebsiella pneumoniae, with Pseudomonas aeruginosa, in the series on Enterobacter cloacae and in the series with Acinetobacter baumannii was inactive.
Consider `O=S(=O)(Nc1ccc(-c2nc3cc(NS(=O)(=O)c4ccc5ccccc5c4)ccc3o2)cc1)c1ccc2ccccc2c1`, for which the result in the series with Klebsiella pneumoniae, in the series on Pseudomonas aeruginosa, in the series with Enterobacter cloacae and in the series on Acinetobacter baumannii was inactive.
Take `O=C(O)c1ccccc1S(=O)(=O)Nc1ccc(-c2nc3cc(NS(=O)(=O)c4ccccc4C(=O)O)ccc3o2)cc1`: the outcome with Klebsiella pneumoniae, with Pseudomonas aeruginosa, with Enterobacter cloacae and in the series on Acinetobacter baumannii was inactive.
`O=S(=O)(Nc1ccc(-c2nc3cc(NS(=O)(=O)C(F)(F)F)ccc3o2)cc1)C(F)(F)F`: the result in the series with Klebsiella pneumoniae, with Pseudomonas aeruginosa, in the series on Enterobacter cloacae and in the series on Acinetobacter baumannii was inactive.
As for `O=S(=O)(Nc1ccc(-c2nc3cc(NS(=O)(=O)c4cccc(O)c4)ccc3o2)cc1)c1cccc(O)c1`, the outcome with Klebsiella pneumoniae, in the series with Pseudomonas aeruginosa, in the series with Enterobacter cloacae and in the series on Acinetobacter baumannii was inactive.
On to `COc1ccccc1S(=O)(=O)Nc1ccc(-c2nc3cc(NS(=O)(=O)c4ccccc4OC)ccc3o2)cc1`, for which the result in the series on Klebsiella pneumoniae, with Pseudomonas aeruginosa, in the series with Enterobacter cloacae and in the series with Acinetobacter baumannii was inactive.
On to `Cc1cccc(S(=O)(=O)Nc2ccc(-c3nc4cc(NS(=O)(=O)c5cccc(C)c5)ccc4o3)cc2)c1`, for which the outcome with Klebsiella pneumoniae, in the series with Pseudomonas aeruginosa, with Enterobacter cloacae and with Acinetobacter baumannii was inactive.
As for `O=S(=O)(Nc1ccc(-c2nc3cc(NS(=O)(=O)c4cccc(Cl)c4)ccc3o2)cc1)c1cccc(Cl)c1`, the result in the series with Klebsiella pneumoniae, in the series on Pseudomonas aeruginosa, with Enterobacter cloacae and in the series on Acinetobacter baumannii was inactive.
Turning to `O=C(O)c1ccc(S(=O)(=O)Nc2ccc(-c3nc4cc(NS(=O)(=O)c5ccc(C(=O)O)cc5)ccc4o3)cc2)cc1`, the result with Klebsiella pneumoniae, with Pseudomonas aeruginosa, with Enterobacter cloacae and in the series on Acinetobacter baumannii was inactive.
Take `O=S(=O)(Nc1ccc(-c2nc3cc(NS(=O)(=O)c4ccccc4F)ccc3o2)cc1)c1ccccc1F`: the outcome in the series on Klebsiella pneumoniae, in the series on Pseudomonas aeruginosa, with Enterobacter cloacae and in the series with Acinetobacter baumannii was inactive.
As for `O=S(=O)(Nc1ccc(-c2nc3cc(NS(=O)(=O)c4ccccc4)ccc3o2)cc1)c1ccccc1`, the outcome with Klebsiella pneumoniae, in the series on Pseudomonas aeruginosa, with Enterobacter cloacae and in the series on Acinetobacter baumannii was inactive.
With `O=S(=O)(Nc1ccc2oc(-c3ccc(NS(=O)(=O)c4ccc5ncsc5c4)cc3)nc2c1)c1ccc2scnc2c1`, the result in the series on Klebsiella pneumoniae, in the series with Pseudomonas aeruginosa, in the series with Enterobacter cloacae and in the series on Acinetobacter baumannii was inactive.
On to `O=c1ccc2cc(S(=O)(=O)Nc3ccc(-c4nc5cc(NS(=O)(=O)c6ccc7oc(=O)ccc7c6)ccc5o4)cc3)ccc2o1`, for which the outcome with Klebsiella pneumoniae, with Pseudomonas aeruginosa, in the series on Enterobacter cloacae and with Acinetobacter baumannii was inactive.
Regarding `O=S(=O)(Nc1ccc(-c2nc3cc(NS(=O)(=O)c4cccc5ccccc45)ccc3o2)cc1)c1cccc2ccccc12`, the outcome in the series with Klebsiella pneumoniae, in the series on Pseudomonas aeruginosa, with Enterobacter cloacae and in the series on Acinetobacter baumannii was inactive.
As to `O=S(=O)(Nc1ccc(-c2nc3cc(NS(=O)(=O)c4cccc5nonc45)ccc3o2)cc1)c1cccc2nonc12`, the outcome in the series on Klebsiella pneumoniae, with Pseudomonas aeruginosa, in the series on Enterobacter cloacae and in the series on Acinetobacter baumannii was inactive.
For the compound `O=S(=O)(Nc1ccc2oc(-c3ccc(NS(=O)(=O)c4ccc(Cl)s4)cc3)nc2c1)c1ccc(Cl)c(C(F)(F)F)c1`, the IC50 in series [1] was 40 µM; at HSP60/HSP10, 2.4 µM; in series [3], more than 100 µM. In addition, a half-maximal response in the series on Staphylococcus aureus (EC50) required 2.2 µM. The compound further displayed a cytotoxic concentration (CC50) at 48 h in [2] of 27 µM.
`Cc1ccc(S(=O)(=O)Nc2ccc(-c3nc4cc(NS(=O)(=O)c5ccc(C)cc5)ccc4o3)cc2)cc1`: the result with Klebsiella pneumoniae, in the series on Pseudomonas aeruginosa, with Enterobacter cloacae and in the series on Acinetobacter baumannii was inactive.
Regarding `O=S(=O)(Nc1ccc(-c2nc3cc(NS(=O)(=O)c4ccccc4Br)ccc3o2)cc1)c1ccccc1Br`, the result with Klebsiella pneumoniae, with Pseudomonas aeruginosa, in the series on Enterobacter cloacae and with Acinetobacter baumannii was inactive.
`O=C(O)c1cccc(S(=O)(=O)Nc2ccc(-c3nc4cc(NS(=O)(=O)c5cccc(C(=O)O)c5)ccc4o3)cc2)c1`: the result in the series with Klebsiella pneumoniae, with Pseudomonas aeruginosa, in the series with Enterobacter cloacae and with Acinetobacter baumannii was inactive.
For `CS(=O)(=O)Nc1ccc(-c2nc3cc(NS(C)(=O)=O)ccc3o2)cc1`, the result in the series with Klebsiella pneumoniae, with Pseudomonas aeruginosa, with Enterobacter cloacae and with Acinetobacter baumannii was inactive.
Take `Cc1ccccc1S(=O)(=O)Nc1ccc(-c2nc3cc(NS(=O)(=O)c4ccccc4C)ccc3o2)cc1`: the outcome in the series on Klebsiella pneumoniae, with Pseudomonas aeruginosa, in the series on Enterobacter cloacae and in the series on Acinetobacter baumannii was inactive.
As to `O=S(=O)(Nc1ccc(-c2nc3cc(NS(=O)(=O)c4ccc(Cl)s4)ccc3o2)cc1)c1ccc(Cl)s1`, the 50% inhibitory concentration (IC50) in series [1] is 52 µM; on HSP60/HSP10, 5.9 µM; in series [3] it was more than 100 µM. In addition, the EC50 in the series with Staphylococcus aureus stood at 4.6 µM. The same compound gave a half-maximal cytotoxic concentration (CC50) at 48 h in series [2] of 49 µM.
For `O=S(=O)(Nc1ccc(-c2nc3cc(NS(=O)(=O)c4cccc5nsnc45)ccc3o2)cc1)c1cccc2nsnc12`, the outcome in the series with Klebsiella pneumoniae, in the series with Pseudomonas aeruginosa, with Enterobacter cloacae and in the series on Acinetobacter baumannii was inactive.
Take `CCCS(=O)(=O)Nc1ccc(-c2nc3cc(NS(=O)(=O)CCC)ccc3o2)cc1`: the result with Klebsiella pneumoniae, in the series on Pseudomonas aeruginosa, with Enterobacter cloacae and in the series on Acinetobacter baumannii was inactive.
